≈ marks a conversion by molar mass, not a printed value. Entries after “also recorded” stand apart in the source; their conditions may differ. Like-named read-outs stand apart in the source and are kept apart here. *1 amine or outer side, *2 acyl side, *3 side chain or, on linkers, in order; H or OH if unused. Where a SMILES comes first, the peptide text is derived from it. Bridges are numbered along the chain shown (N, C = ends). [ ]: non-standard residue; d: D form. X1 = CC(C)CCCCCCCCC[C@H](CC(=O)[*:1])O[*:2]
Tests used:
Gram-negative bacteria = test: Efficacy against Gram-negative bacteria; format: cell-based; settings: data not shown
icaA = settings: cited from earlier work
ATCC 25923 [1] = test: Microbroth dilution MIC, ATCC 25923; format: cell-based, S. aureus; settings: triplicate
Procedure, shortened: (§1)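 Surfactin was dissolved in sterile distilled water and tested by broth microdilution in MH broth. Strains were a reference strain and MALDI-TOF-identified clinical isolates from diabetic foot ulcers. MIC was the lowest concentration without visible growth. For MBC, 10 µL from clear wells was plated on MH agar for 24 h at 37 °C, and MBC was the lowest concentration giving no colonies. Tests were run in triplicate.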

SA 452 [2] = test: Bacterial growth curves, SA 452; format: cell-based, S. aureus; settings: for Growth inhibition: 24-h exposure, 0, 1/2×MIC, MIC, 2×MIC
Procedure, shortened: (§2)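 Cultures of ATCC 25923 and a clinical MRSA strain were diluted to 1×10^6 CFU/mL in MH broth with surfactin at 0, 1/2×MIC, MIC or 2×MIC, with an MH broth-only negative control. Tubes were shaken at 200 rpm and 35 °C for 24 h. OD600 was read at 0, 4, 8, 12 and 24 h. Runs were done in triplicate.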

SA 366 = test: Microbroth dilution MIC, SA 366; format: cell-based, S. aureus; settings: SA 366 (MDR), triplicate
Procedure, shortened: as §1

S. aureus biofilm = settings: ref 28 (Liu et al), cited from earlier work
sortaseA = settings: S. aureus; cited from earlier work
SA 452 biofilm formation = test: Biofilm inhibition assay; format: cell-based, S. aureus
Procedure, shortened: (§3)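 Overnight cultures were diluted in TSB containing serial surfactin dilutions (1/64×MIC to 2×MIC) to 1×10^6 CFU/mL and grown in triplicate wells for 24 h at 37 °C. Wells were washed three times with PBS and stained with 0.5% crystal violet for 20 min. After air-drying, stain was solubilised in 95% ethanol for 20 min at room temperature and OD570 was read.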

[3] = tested on: S. aureus (ATCC 25923 and MRSA SA 452); test: Mutant prevention / resistance selection, both strains; format: cell-based; settings: S. aureus
Procedure, shortened: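 Strains were grown 24 h in MH broth, centrifuged at 4000×g for 10 min and resuspended to 1×1010 CFU/mL. […] MPC was the lowest concentration preventing colonies. MPC/MIC ratio defined the mutant selection window.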

SA 326 = test: Microbroth dilution MIC, SA 326; format: cell-based, S. aureus; settings: SA 326 (MRSA), triplicate
Procedure, shortened: as §1

icaD = settings: cited from earlier work
[4] = tested on: ATCC 25923 biofilm formation; test: Biofilm inhibition assay; format: cell-based, S. aureus
Procedure, shortened: as §3

ATCC 25923 [5] = test: Transmission electron microscopy; format: cell-based, S. aureus; settings: 5×MIC, 1 h, control 0.05% DMSO
ATCC 25923 [6] = test: Bacterial growth curves, ATCC 25923; format: cell-based, S. aureus
Procedure, shortened: as §2

[7] = tested on: standard and clinical strains of Staphylococcus aureus; test: MIC and MBC by microbroth dilution, all selected strains; format: cell-based
Procedure, shortened: as §1

SA 452 [8] = tested on: SA 452
[9] = tested on: S. aureus biofilm formation; test: Biofilm inhibition assay; format: cell-based
Procedure, shortened: as §3

penicillinase = test: Penicillinase inhibition assay; format: biochemical
Procedure, shortened: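 Penicillin K (10,000 U/mL) added at 2:1 to mixture, 1 h at 37 °C. Then 0.01 mol/L iodine for 15 min, back-titrated with 0.01 mol/L Na2S2O3 to colourless, starch indicator near endpoint. Thiosulfate consumed is inversely related to enzyme activity.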

SA 095 = test: Microbroth dilution MIC, SA 095; format: cell-based, S. aureus; settings: SA 095 (non-MDR), triplicate
Procedure, shortened: as §1

human red blood cells = test: Human red blood cells hemolysis assay; format: cell-based; settings: 1 h, 37 °C
Procedure, shortened: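 Whole blood from healthy human volunteers was spun at 1000×g for 5 min, and the RBCs were washed three times in PBS and resuspended in PBS. RBC suspension was mixed 1:1 with serial surfactin dilutions and incubated 1 h at 37 °C, then supernatant A570 was read. Hemolysis % was scaled between 0.1% DMSO (negative) and 0.1% Triton X-100 (positive).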

SA 452 [10] = test: Microbroth dilution MIC, SA 452; format: cell-based, S. aureus; settings: SA 452 (MRSA), triplicate
Procedure, shortened: as §1

ATCC 25923 [11] = tested on: ATCC 25923
fnbA = settings: S. aureus; cited from earlier work
fnbB = settings: S. aureus; cited from earlier work
[12] = 1.5 mg/mL, ref 39 (Englerová et al)

CC(C)CCCCCCCCC[C@@H]1CC(=O)N[C@@H](CCC(=O)O)C(=O)N[C@@H](CC(C)C)C(=O)N[C@H](CC(C)C)C(=O)N[C@@H](C(C)C)C(=O)N[C@@H](CC(=O)O)C(=O)N[C@H](CC(C)C)C(=O)N[C@@H](CC(C)C)C(=O)O1 [Surfactin, surfactin] (EL[dL]VD[dL]L; linker N-C via X1 (inferred))
Efficacy against Gram-negative bacteria relative to Gram-positive (Gram-negative bacteria): less than that of Gram-positive bacteria
Downregulation of icaA expression (icaA; [12]): 2.82 fold
Expression of icaA (in words) (icaA; 2×MIC, ref 28 (Liu et al)): significantly reduced the expression
MIC (ATCC 25923 [1]): 512 µg/mL (≈ 494 µM)
Growth inhibition (SA 452 [2]; OD600): inhibited the growth of ATCC 25923 and SA 452 in a dose-dependent manner
Growth inhibition (SA 452 [2]; OD600, listed as surfactin): inhibited the growth of both ATCC 25923 and SA 452 in a dose-dependent manner
Growth inhibition at MIC and 2×MIC (SA 452 [2]; MIC and 2×MIC): almost completely inhibited
Growth reduction at half the MIC (SA 452 [2]; from 4 h, 1/2×MIC): significantly reduced from 4 h
MIC (SA 366): 512 µg/mL (≈ 494 µM)
Biofilm removal rate (S. aureus biofilm; 0.2% surfactin, 4 h): 80%
Reduction of biofilm production (S. aureus biofilm; one-quarter MIC, S. aureus): 60%
Expression of sortaseA (in words) (sortaseA): inhibit the expression
MRSA biofilm inhibition at 2×MIC (in words) (SA 452 biofilm formation; MRSA, 2×MIC): almost completely inhibited
Biofilm inhibition, dose dependence (SA 452 biofilm formation; SA 452, 1/64×MIC to 2×MIC): dose-dependent inhibitory effect
Inhibition of biofilm formation (SA 452 biofilm formation; SA 452, 2×MIC, crystal violet, 24 h, 37°C): more than 95%
Concentration from which biofilm inhibition starts (SA 452 biofilm formation; SA 452, crystal violet, OD570, 24 h, 37°C, TSB): 1/16
In vitro resistance development [3]: In vitro resistance was not readily produced
MIC (SA 326): 1024 µg/mL (≈ 988 µM)
Downregulation of icaD expression (icaD; [12]): 1.85 fold
Expression of icaD (in words) (icaD; 2×MIC, ref 28 (Liu et al)): significantly reduced the expression
Biofilm inhibition, dose dependence ([4]; 1/64×MIC to 2×MIC): dose-dependent inhibitory effect
Inhibition of biofilm formation ([4]; 2×MIC, crystal violet, 24 h, 37°C): 80%
Concentration from which biofilm inhibition starts ([4]; crystal violet, OD570, 24 h, 37°C, TSB): 1/16
Cell structure by TEM (ATCC 25923 [5]): damaged structure, leading to cell lysis and death; also recorded: irregular and collapsed surfaces, content leakage, and cell death
Growth inhibition (ATCC 25923 [6]; 24-h exposure, 0, 1/2×MIC, MIC, 2×MIC, OD600): inhibited the growth of ATCC 25923 and SA 452 in a dose-dependent manner
Growth inhibition at MIC and 2×MIC (ATCC 25923 [6]; MIC and 2×MIC): almost completely inhibited
Growth reduction at half the MIC (ATCC 25923 [6]; from 4 h, 1/2×MIC): significantly reduced from 4 h
Antibacterial activity (in words) ([7]; S. aureus from DFUs (non-MDR, MDR, MRSA) and ATCC 25923): antibacterial and bactericidal activity against S. aureus strains; also recorded: effectively inhibited the growth of S. aureus
Difference in MICs between strains with different resistance patterns ([7]; non-MDR, MDR, MRSA, ATCC 25923): no significant difference in MICs
FICI (SA 452 [8]; surfactin with ampicillin): 0.133
Fold Change (SA 452 [8]; surfactin with ampicillin): 8
FICI (SA 452 [8]; surfactin with ciprofloxacin): 2
FICI (SA 452 [8]; surfactin with erythromycin): 2
FICI (SA 452 [8]; surfactin with gentamicin): 0.25
Fold Change (SA 452 [8]; surfactin with gentamicin): 8
FICI (SA 452 [8]; surfactin with oxacillin): 0.156
Fold Change (SA 452 [8]; surfactin with oxacillin): 8
FICI (SA 452 [8]; surfactin with tetracycline): 0.133
Fold Change (SA 452 [8]; surfactin with tetracycline): 8
Biofilm inhibition at 1/16×MIC (in words) ([9]; 1/16×MIC): significantly inhibited
Biofilm inhibition (in words) ([9]; S. aureus): significantly prevented the S. aureus biofilm formation; also recorded: dose-dependent inhibitory effect on S. aureus biofilm formation; also recorded: significantly reducing biofilm production
Volume of Na2S2O3 consumed (penicillinase inhibition) (penicillinase; […], 10,000 U/mL penicillinase, 18 h, 35 °C, penicillinase-only control 0.5 mL): 2.25 mL
Penicillinase inhibition (in words) (penicillinase; iodometry): directly inhibited penicillinase activity, but not as much as the clavulanate potassium; also recorded: significantly reduced penicillinase activity
MIC (SA 095): 512 µg/mL (≈ 494 µM)
Hemolysis at 16×MIC (human red blood cells; 16×MIC, human RBC): > 5%
Hemolysis below 16×MIC (human red blood cells; all concentrations less than 16×MIC, human RBC): no hemolysis was observed
Concentration at which hemolytic activity (hemolysis > 5%) occurred (human red blood cells; human RBC in PBS, A570, Triton X-100 positive control): 16 ×MIC
Cytotoxicity to RBCs (in words) (human red blood cells; human RBC): limited toxicity on human red blood cells; also recorded: extremely low cytotoxicity to RBCs; also recorded: very low cytotoxicity to erythrocytes
MIC (SA 452 [10]): 512 µg/mL (≈ 494 µM)
FICI (ATCC 25923 [11]; surfactin with ampicillin): 0.5
Fold Change (ATCC 25923 [11]; surfactin with ciprofloxacin): 2
Fold Change (ATCC 25923 [11]; surfactin with erythromycin): 8
FICI (ATCC 25923 [11]; surfactin with oxacillin): 0.25
Fold Change (ATCC 25923 [11]; surfactin with oxacillin): 8
FICI (ATCC 25923 [11]; surfactin with tetracycline): 0.188
Fold Change (ATCC 25923 [11]; surfactin with tetracycline): 8
Expression of fnbA (in words) (fnbA): inhibit the expression
Expression of fnbB (in words) (fnbB): inhibit the expression
